# Measurements reported in ChEMBL document CHEMBL2375313, “Synthesis, in vitro antitumor evaluation and DNA-binding study of novel tetrahydroquinolines and some derived tricyclic and tetracyclic ring systems” (Eur J Med Chem, 2013).
# Columns and labels:
# Format in all cases: functional
# SK-MEL-2 = assay: Cytotoxicity against human SK-MEL-2 cells assessed as growth inhibition at 10 uM after 48 hrs by sulphorhodamine B assay; conditions: SK-MEL-2, 48 h, read-out: GI
# Method in brief: (§1)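 NCI-60 one-dose screen per the NCI Drug Evaluation Branch protocol. Cells given a single 10 µM concentration with 48 h continuous exposure. Growth estimated by sulphorhodamine B protein assay. Result expressed as percentage growth inhibition relative to untreated growth.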
# PC-3 = assay: Cytotoxicity against human PC3 cells assessed as growth inhibition at 10 uM after 48 hrs by sulphorhodamine B assay; conditions: PC-3, 48 h, read-out: GI; method in brief: as §1
# SK-MEL-5 = assay: Cytotoxicity against human SK-MEL-5 cells assessed as growth inhibition at 10 uM after 48 hrs by sulphorhodamine B assay; conditions: SK-MEL-5, 48 h, read-out: GI; method in brief: as §1
# OVCAR-5 = assay: Cytotoxicity against human OVCAR5 cells assessed as growth inhibition at 10 uM after 48 hrs by sulphorhodamine B assay; conditions: OVCAR-5, 48 h, read-out: GI; method in brief: as §1
# SNB-19 = assay: Cytotoxicity against human SNB19 cells assessed as growth inhibition at 10 uM after 48 hrs by sulphorhodamine B assay; conditions: SNB-19, 48 h, read-out: GI; method in brief: as §1
# Hs-578T = assay: Cytotoxicity against human Hs578T cells assessed as growth inhibition at 10 uM after 48 hrs by sulphorhodamine B assay; conditions: read-out: GI; method in brief: as §1
# A549 = assay: Cytotoxicity against human A549 cells assessed as growth inhibition at 10 uM after 48 hrs by sulphorhodamine B assay; conditions: A549, 48 h, read-out: GI; method in brief: as §1
# MOLT-4 = assay: Cytotoxicity against human MOLT4 cells assessed as growth inhibition at 10 uM after 48 hrs by sulphorhodamine B assay; conditions: MOLT-4, 48 h, read-out: GI; method in brief: as §1
# ACHN = assay: Cytotoxicity against human ACHN cells assessed as growth inhibition at 10 uM after 48 hrs by sulphorhodamine B assay; conditions: read-out: GI; method in brief: as §1
# LOX IMVI = assay: Cytotoxicity against human LOXIMVI cells assessed as growth inhibition at 10 uM after 48 hrs by sulphorhodamine B assay; conditions: read-out: GI; method in brief: as §1
# MDA-MB-435 = assay: Cytotoxicity against human MDA-MB-435 cells assessed as growth inhibition at 10 uM after 48 hrs by sulphorhodamine B assay; conditions: MDA-MB-435, 48 h, read-out: GI; method in brief: as §1
# UACC-62 = assay: Cytotoxicity against human UACC62 cells assessed as growth inhibition at 10 uM after 48 hrs by sulphorhodamine B assay; conditions: UACC-62, 48 h, read-out: GI; method in brief: as §1
# CCRF-CEM = assay: Cytotoxicity against human CCRF-CEM cells assessed as growth inhibition at 10 uM after 48 hrs by sulphorhodamine B assay; conditions: read-out: GI; method in brief: as §1
# SF-268 = assay: Cytotoxicity against human SF268 cells assessed as growth inhibition at 10 uM after 48 hrs by sulphorhodamine B assay; conditions: SF-268, 48 h, read-out: GI; method in brief: as §1
# HL-60(TB) = assay: Cytotoxicity against human HL-60(TB) cells assessed as growth inhibition at 10 uM after 48 hrs by sulphorhodamine B assay; conditions: HL-60, 48 h, read-out: GI
# Method in brief: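 NCI-60 one-dose primary screen run to the Drug Evaluation Branch protocol. Cells are exposed to a single 10 µM concentration for 48 h continuously, and growth is read by SRB protein assay. Data are reported as percent growth of treated cells, expressed as % growth inhibition.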
# HCT-15 = assay: Cytotoxicity against human HCT15 cells assessed as growth inhibition at 10 uM after 48 hrs by sulphorhodamine B assay; conditions: HCT-15, 48 h, read-out: GI; method in brief: as §1
# RXF 393 = assay: Cytotoxicity against human RXF393 cells assessed as growth inhibition at 10 uM after 48 hrs by sulphorhodamine B assay; conditions: RXF 393, 48 h, read-out: GI; method in brief: as §1
# NCI-H522 = assay: Cytotoxicity against human NCI-H522 cells assessed as growth inhibition at 10 uM after 48 hrs by sulphorhodamine B assay; conditions: NCI-H522, 48 h, read-out: GI; method in brief: as §1
# SR = assay: Cytotoxicity against human SR cells assessed as growth inhibition at 10 uM after 48 hrs by sulphorhodamine B assay; conditions: read-out: GI; method in brief: as §1
# NCI-H23 = assay: Cytotoxicity against human NCI-H23 cells assessed as growth inhibition at 10 uM after 48 hrs by sulphorhodamine B assay; conditions: NCI-H23, 48 h, read-out: GI; method in brief: as §1
# HT-29 = assay: Cytotoxicity against human HT-29 cells assessed as growth inhibition at 10 uM after 48 hrs by sulphorhodamine B assay; conditions: HT-29, 48 h, read-out: GI; method in brief: as §1
# SK-OV-3 = assay: Cytotoxicity against human SKOV3 cells assessed as growth inhibition at 10 uM after 48 hrs by sulphorhodamine B assay; conditions: SK-OV-3, 48 h, read-out: GI; method in brief: as §1
# U-251 = assay: Cytotoxicity against human U251 cells assessed as growth inhibition at 10 uM after 48 hrs by sulphorhodamine B assay; conditions: U-251, 48 h, read-out: GI; method in brief: as §1
# MDA-MB-468 = assay: Cytotoxicity against human MDA-MB-468 cells assessed as growth inhibition at 10 uM after 48 hrs by sulphorhodamine B assay; conditions: MDA-MB-468, 48 h, read-out: GI; method in brief: as §1
# RPMI-8226 = assay: Cytotoxicity against human RPMI8226 cells assessed as growth inhibition at 10 uM after 48 hrs by sulphorhodamine B assay; conditions: RPMI-8226, 48 h, read-out: GI; method in brief: as §1
# CAKI-1 = assay: Cytotoxicity against human Caki1 cells assessed as growth inhibition at 10 uM after 48 hrs by sulphorhodamine B assay; conditions: CAKI-1, 48 h, read-out: GI; method in brief: as §1
# T47D = assay: Cytotoxicity against human T47D cells assessed as growth inhibition at 10 uM after 48 hrs by sulphorhodamine B assay; conditions: read-out: GI; method in brief: as §1
# MCF7 = assay: Cytotoxicity against human MCF7 cells assessed as growth inhibition at 10 uM after 48 hrs by sulphorhodamine B assay; conditions: MCF7, 48 h, read-out: GI; method in brief: as §1
# A498 = assay: Cytotoxicity against human A498 cells assessed as growth inhibition at 10 uM after 48 hrs by sulphorhodamine B assay; conditions: A498, 48 h, read-out: GI; method in brief: as §1
# OVCAR-4 = assay: Cytotoxicity against human OVCAR4 cells assessed as growth inhibition at 10 uM after 48 hrs by sulphorhodamine B assay; conditions: OVCAR-4, 48 h, read-out: GI; method in brief: as §1
# NCI/ADR-RES = assay: Cytotoxicity against human NCI/ADR-RES cells assessed as growth inhibition at 10 uM after 48 hrs by sulphorhodamine B assay; conditions: read-out: GI; method in brief: as §1
# DU-145 = assay: Cytotoxicity against human DU145 cells assessed as growth inhibition at 10 uM after 48 hrs by sulphorhodamine B assay; conditions: DU-145, 48 h, read-out: GI; method in brief: as §1
# HCT-116 = assay: Cytotoxicity against human HCT116 cells assessed as growth inhibition at 10 uM after 48 hrs by sulphorhodamine B assay; conditions: HCT-116, 48 h, read-out: GI; method in brief: as §1
# K562 = assay: Cytotoxicity against human K562 cells assessed as growth inhibition at 10 uM after 48 hrs by sulphorhodamine B assay; conditions: K562, 48 h, read-out: GI; method in brief: as §1
# UO-31 = assay: Cytotoxicity against human UO31 cells assessed as growth inhibition at 10 uM after 48 hrs by sulphorhodamine B assay; conditions: UO-31, 48 h, read-out: GI; method in brief: as §1
# M14 = assay: Cytotoxicity against human M14 cells assessed as growth inhibition at 10 uM after 48 hrs by sulphorhodamine B assay; conditions: M14, 48 h, read-out: GI; method in brief: as §1
# SNB-75 = assay: Cytotoxicity against human SNB75 cells assessed as growth inhibition at 10 uM after 48 hrs by sulphorhodamine B assay; conditions: SNB-75, 48 h, read-out: GI; method in brief: as §1
# HOP-92 = assay: Cytotoxicity against human HOP92 cells assessed as growth inhibition at 10 uM after 48 hrs by sulphorhodamine B assay; conditions: HOP-92, 48 h, read-out: GI; method in brief: as §1
# SF-295 = assay: Cytotoxicity against human SF295 cells assessed as growth inhibition at 10 uM after 48 hrs by sulphorhodamine B assay; conditions: SF-295, 48 h, read-out: GI; method in brief: as §1
# [1] = Cytotoxicity against human EKVX cells assessed as growth inhibition at 10 uM after 48 hrs by sulphorhodamine B assay; conditions: read-out: GI; method in brief: as §1
# IGROV-1 = assay: Cytotoxicity against human IGROV1 cells assessed as growth inhibition at 10 uM after 48 hrs by sulphorhodamine B assay; conditions: IGROV-1, 48 h, read-out: GI; method in brief: as §1
structure (smiles),measurement,setting,value
COc1ccc(-c2c3c(nc4ncnc(N)c24)C(C)CCC3)cc1 (configuration not stated),inhibition of growth at 10 µM,SK-MEL-2,< 10%
same,inhibition of growth at 10 µM,PC-3,15%
same,inhibition of growth at 10 µM,SK-MEL-5,10%
same,inhibition of growth at 10 µM,OVCAR-5,< 10%
same,inhibition of growth at 10 µM,SNB-19,10%
same,inhibition of growth at 10 µM,Hs-578T,< 10%
same,inhibition of growth at 10 µM,A549,< 10%
same,inhibition of growth at 10 µM,MOLT-4,14.3%
same,inhibition of growth at 10 µM,ACHN,10%
same,inhibition of growth at 10 µM,LOX IMVI,13%
same,inhibition of growth at 10 µM,MDA-MB-435,< 10%
same,inhibition of growth at 10 µM,UACC-62,20.9%
same,inhibition of growth at 10 µM,CCRF-CEM,23%
same,inhibition of growth at 10 µM,SF-268,< 10%
same,inhibition of growth at 10 µM,HL-60(TB),< 10%
same,inhibition of growth at 10 µM,HCT-15,20%
same,inhibition of growth at 10 µM,RXF 393,20.3%
same,inhibition of growth at 10 µM,NCI-H522,< 10%
same,inhibition of growth at 10 µM,SR,17.3%
same,inhibition of growth at 10 µM,NCI-H23,< 10%
same,inhibition of growth at 10 µM,HT-29,< 10%
same,inhibition of growth at 10 µM,SK-OV-3,< 10%
same,inhibition of growth at 10 µM,U-251,18.5%
same,inhibition of growth at 10 µM,MDA-MB-468,11.3%
same,inhibition of growth at 10 µM,RPMI-8226,25%
same,inhibition of growth at 10 µM,CAKI-1,< 10%
same,inhibition of growth at 10 µM,T47D,47.7%
same,inhibition of growth at 10 µM,MCF7,< 10%
same,inhibition of growth at 10 µM,A498,< 10%
same,inhibition of growth at 10 µM,OVCAR-4,12.6%
same,inhibition of growth at 10 µM,NCI/ADR-RES,16.3%
same,inhibition of growth at 10 µM,DU-145,< 10%
same,inhibition of growth at 10 µM,HCT-116,14.2%
same,inhibition of growth at 10 µM,K562,23.4%
same,inhibition of growth at 10 µM,UO-31,10.4%
same,inhibition of growth at 10 µM,M14,< 10%
same,inhibition of growth at 10 µM,SNB-75,20.5%
same,inhibition of growth at 10 µM,HOP-92,20.4%
same,inhibition of growth at 10 µM,SF-295,< 10%
same,inhibition of growth at 10 µM,[1],11.5%
same,inhibition of growth at 10 µM,IGROV-1,< 10%
COc1ccc(-c2c3c(nc4nc(C)[nH]c(=O)c24)C(C)CCC3)cc1 (configuration not stated),inhibition of growth at 10 µM,SK-MEL-2,< 10%
same,inhibition of growth at 10 µM,PC-3,14.2%
same,inhibition of growth at 10 µM,SK-MEL-5,13.6%
same,inhibition of growth at 10 µM,OVCAR-5,11.4%
same,inhibition of growth at 10 µM,SNB-19,< 10%
same,inhibition of growth at 10 µM,Hs-578T,< 10%
same,inhibition of growth at 10 µM,A549,10%
same,inhibition of growth at 10 µM,MOLT-4,23.3%
same,inhibition of growth at 10 µM,ACHN,11.3%
same,inhibition of growth at 10 µM,LOX IMVI,17.3%
same,inhibition of growth at 10 µM,MDA-MB-435,19%
same,inhibition of growth at 10 µM,UACC-62,14.8%
same,inhibition of growth at 10 µM,CCRF-CEM,16.5%
same,inhibition of growth at 10 µM,SF-268,< 10%
same,inhibition of growth at 10 µM,HL-60(TB),< 10%
same,inhibition of growth at 10 µM,HCT-15,11%
same,inhibition of growth at 10 µM,RXF 393,12.5%
same,inhibition of growth at 10 µM,NCI-H522,22%
same,inhibition of growth at 10 µM,SR,46.8%
same,inhibition of growth at 10 µM,NCI-H23,< 10%
same,inhibition of growth at 10 µM,HT-29,< 10%
same,inhibition of growth at 10 µM,SK-OV-3,< 10%
same,inhibition of growth at 10 µM,U-251,< 10%
same,inhibition of growth at 10 µM,MDA-MB-468,< 10%
same,inhibition of growth at 10 µM,RPMI-8226,21.8%
same,inhibition of growth at 10 µM,CAKI-1,< 10%
same,inhibition of growth at 10 µM,T47D,18.2%
same,inhibition of growth at 10 µM,MCF7,< 10%
same,inhibition of growth at 10 µM,A498,< 10%
same,inhibition of growth at 10 µM,OVCAR-4,< 10%
same,inhibition of growth at 10 µM,NCI/ADR-RES,< 10%
same,inhibition of growth at 10 µM,DU-145,< 10%
same,inhibition of growth at 10 µM,HCT-116,< 10%
same,inhibition of growth at 10 µM,K562,11.2%
same,inhibition of growth at 10 µM,UO-31,< 10%
same,inhibition of growth at 10 µM,M14,< 10%
same,inhibition of growth at 10 µM,SNB-75,< 10%
same,inhibition of growth at 10 µM,HOP-92,21.3%
same,inhibition of growth at 10 µM,SF-295,< 10%
same,inhibition of growth at 10 µM,[1],< 10%
same,inhibition of growth at 10 µM,IGROV-1,< 10%
